ChEMBL document CHEMBL2375287, “A novel series of histamine H4 receptor antagonists based on the pyrido[3,2-d]pyrimidine scaffold: comparison of hERG binding and target residence time with PF-3893787” (Bioorg Med Chem Lett, 2013)

What follows are molecules tested against Histamine H1 receptor (Homo sapiens, UniProt P35367) (assay: Displacement of [3H]histamine from human histamine H1 receptor expressed in HEK cells). Conditions: not given.
Sequence of Histamine H1 receptor (P35367 whole entry): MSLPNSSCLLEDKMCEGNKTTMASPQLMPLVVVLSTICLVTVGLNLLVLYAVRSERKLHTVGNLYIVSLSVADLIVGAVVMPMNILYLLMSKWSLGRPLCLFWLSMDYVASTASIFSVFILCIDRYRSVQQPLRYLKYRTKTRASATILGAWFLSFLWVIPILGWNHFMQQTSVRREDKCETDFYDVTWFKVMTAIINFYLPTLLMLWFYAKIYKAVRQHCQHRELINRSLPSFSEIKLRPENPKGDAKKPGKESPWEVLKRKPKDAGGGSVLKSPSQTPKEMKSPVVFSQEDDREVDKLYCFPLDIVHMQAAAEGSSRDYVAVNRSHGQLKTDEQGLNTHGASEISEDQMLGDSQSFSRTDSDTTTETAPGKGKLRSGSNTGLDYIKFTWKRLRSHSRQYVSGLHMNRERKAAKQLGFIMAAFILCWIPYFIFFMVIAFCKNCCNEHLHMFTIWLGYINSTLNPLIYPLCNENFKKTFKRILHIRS

| SMILES | Ki [nM] |
| --- | --- |
| CNC1CN(c2nc(N)nc3cc(C4CCCC4)cnc23)C1 | 16600 |
| CNC1CN(c2nc(N)nc3cc(C4CC4)cnc23)C1 | 20900 |
| CCc1cnc2c(N3CC(NC)C3)nc(N)nc2c1 | 33900 |
| CCc1cnc2c(N3CC[C@@H](NC)C3)nc(N)nc2c1 | 11200 |

These molecules were tested against T1, Histamine H4 receptor (Homo sapiens, UniProt Q9H3N8) (assay: Antagonist activity at human histamine H4 receptor expressed in HEK cells assessed as inhibition of histamine-induced [35S]GTPgammaS binding). Conditions: not given.
Assay type: functional, cell-based, HEK293

T1 sequence (Q9H3N8 whole entry): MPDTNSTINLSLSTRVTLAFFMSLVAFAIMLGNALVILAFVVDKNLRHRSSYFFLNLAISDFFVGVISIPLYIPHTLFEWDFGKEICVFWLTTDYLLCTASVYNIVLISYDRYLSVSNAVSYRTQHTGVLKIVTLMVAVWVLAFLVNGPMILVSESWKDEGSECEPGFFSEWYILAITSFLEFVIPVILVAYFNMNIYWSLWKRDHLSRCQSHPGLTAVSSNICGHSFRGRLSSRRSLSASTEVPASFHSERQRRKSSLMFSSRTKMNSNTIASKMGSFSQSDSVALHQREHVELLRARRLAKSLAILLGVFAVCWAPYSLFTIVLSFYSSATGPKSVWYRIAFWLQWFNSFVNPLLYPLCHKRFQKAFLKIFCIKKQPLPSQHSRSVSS

| SMILES | IC50 [nM] |
| --- | --- |
| CNC1CN(c2nc(N)nc3cc(C4CCCC4)cnc23)C1 | 97.7 |
| CNC1CN(c2nc(N)nc3cc(C4CC4)cnc23)C1 | 70.8 |
| CCc1cnc2c(N3CC(NC)C3)nc(N)nc2c1 | 112 |
| CN[C@@H]1CCN(c2cc(NCC3CC3)nc(N)n2)C1 [ADRIFORANT] | 53.7 |
| CCc1cnc2c(N3CC[C@@H](NC)C3)nc(N)nc2c1 | 126 |

Same assay, conditions: HEK293

| SMILES | pKb |
| --- | --- |
| CNC1CN(c2nc(N)nc3cc(C4CCCC4)cnc23)C1 | 8.2 |
| CNC1CN(c2nc(N)nc3cc(C4CC4)cnc23)C1 | 8.33 |
| CCc1cnc2c(N3CC(NC)C3)nc(N)nc2c1 | 8.14 |
| CN[C@@H]1CCN(c2cc(NCC3CC3)nc(N)n2)C1 [ADRIFORANT] | 8.46 |
| CCc1cnc2c(N3CC[C@@H](NC)C3)nc(N)nc2c1 | 8.08 |

These molecules were tested against Voltage-gated inwardly rectifying potassium channel KCNH2 (Homo sapiens, UniProt Q12809) (assay: Displacement of [3H]astemizole from human ERG channel). Conditions: not given.
Sequence of Voltage-gated inwardly rectifying potassium channel KCNH2 (Q12809 whole entry): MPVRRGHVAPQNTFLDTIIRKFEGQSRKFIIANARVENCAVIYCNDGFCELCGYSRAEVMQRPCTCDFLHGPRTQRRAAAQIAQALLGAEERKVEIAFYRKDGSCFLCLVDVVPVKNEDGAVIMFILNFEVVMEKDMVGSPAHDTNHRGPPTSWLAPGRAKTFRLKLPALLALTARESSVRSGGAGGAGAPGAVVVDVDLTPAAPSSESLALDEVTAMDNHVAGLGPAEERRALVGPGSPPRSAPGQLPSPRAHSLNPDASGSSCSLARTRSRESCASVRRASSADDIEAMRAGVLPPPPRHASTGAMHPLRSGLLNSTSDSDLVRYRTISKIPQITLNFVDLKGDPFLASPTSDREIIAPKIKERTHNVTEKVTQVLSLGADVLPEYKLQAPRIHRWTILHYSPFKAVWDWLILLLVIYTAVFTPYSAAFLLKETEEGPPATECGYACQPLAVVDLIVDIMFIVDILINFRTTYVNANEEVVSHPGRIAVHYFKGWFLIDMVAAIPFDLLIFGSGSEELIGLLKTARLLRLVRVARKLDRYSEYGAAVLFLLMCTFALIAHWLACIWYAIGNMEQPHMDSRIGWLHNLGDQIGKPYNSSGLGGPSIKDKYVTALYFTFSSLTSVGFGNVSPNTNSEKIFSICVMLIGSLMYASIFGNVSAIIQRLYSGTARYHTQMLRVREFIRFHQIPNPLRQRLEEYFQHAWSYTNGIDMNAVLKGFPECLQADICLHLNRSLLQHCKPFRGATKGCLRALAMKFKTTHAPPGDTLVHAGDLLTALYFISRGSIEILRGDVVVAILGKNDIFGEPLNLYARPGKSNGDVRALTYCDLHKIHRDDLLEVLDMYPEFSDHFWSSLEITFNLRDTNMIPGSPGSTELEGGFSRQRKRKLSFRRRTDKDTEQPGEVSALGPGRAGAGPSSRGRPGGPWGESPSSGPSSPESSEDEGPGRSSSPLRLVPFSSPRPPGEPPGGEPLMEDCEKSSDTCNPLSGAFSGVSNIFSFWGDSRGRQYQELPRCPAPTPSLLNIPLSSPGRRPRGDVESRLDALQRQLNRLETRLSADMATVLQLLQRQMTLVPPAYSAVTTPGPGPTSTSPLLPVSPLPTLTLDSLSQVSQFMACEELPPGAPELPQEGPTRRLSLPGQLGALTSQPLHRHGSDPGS

| SMILES | Ki [nM] |
| --- | --- |
| CCc1ccc2c(N3CC(NC)C3)nc(N)nc2c1 | 2450 |
| CCc1ccc2c(N3CC[C@@H](NC)C3)nc(N)nc2c1 | 2750 |
| CNC1CN(c2nc(N)nc3cc(C#N)cnc23)C1 | > 100000 |
| CCc1ccc2c(N3CCNCC3)nc(N)nc2c1 | 1510 |
| CNC1CN(c2nc(N)nc3cc(C4CCCC4)cnc23)C1 | > 100000 |
| Nc1nc(N2CCNCC2)c2ccc(C3CCCC3)cc2n1 | 3390 |
| CNC1CN(c2nc(N)nc3cc(C4CC4)cnc23)C1 | > 100000 |
| CNC1CN(c2nc(N)nc3cc(C4CC4)ccc23)C1 | 3630 |
| CN[C@@H]1CCN(c2nc(N)nc3cc(C4CC4)cnc23)C1 | > 100000 |
| CNC1CN(c2nc(N)nc3cc(C4CCCC4)ccc23)C1 | 832 |
| CCc1cnc2c(N3CC(NC)C3)nc(N)nc2c1 | 34700 |
| Nc1nc(N2CCNCC2)c2ccc(C3CC3)cc2n1 | 4680 |
| CN[C@@H]1CCN(c2cc(NCC3CC3)nc(N)n2)C1 [ADRIFORANT] | 3470 |
| CCc1cnc2c(N3CC[C@@H](NC)C3)nc(N)nc2c1 | 43700 |

The molecules below were run against Histamine H3 receptor (Homo sapiens, UniProt Q9Y5N1) (assay: Displacement of [3H]histamine from human histamine H3 receptor expressed in HEK cells). Conditions: not given.
Assay type: cell-based, HEK293

Sequence of Histamine H3 receptor (Q9Y5N1 whole entry): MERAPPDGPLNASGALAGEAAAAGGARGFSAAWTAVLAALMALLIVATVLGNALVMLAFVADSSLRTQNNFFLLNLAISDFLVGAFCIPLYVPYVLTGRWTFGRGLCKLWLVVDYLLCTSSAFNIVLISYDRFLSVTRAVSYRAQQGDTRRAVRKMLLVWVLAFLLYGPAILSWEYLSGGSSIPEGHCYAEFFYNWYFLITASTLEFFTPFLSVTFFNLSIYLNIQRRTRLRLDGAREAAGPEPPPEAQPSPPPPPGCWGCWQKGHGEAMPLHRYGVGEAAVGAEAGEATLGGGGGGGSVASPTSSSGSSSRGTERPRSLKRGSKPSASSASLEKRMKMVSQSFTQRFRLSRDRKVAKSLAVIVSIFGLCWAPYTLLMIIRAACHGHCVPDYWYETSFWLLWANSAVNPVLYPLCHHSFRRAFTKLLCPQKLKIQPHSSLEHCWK

| SMILES | Ki [nM] |
| --- | --- |
| CCc1ccc2c(N3CC(NC)C3)nc(N)nc2c1 | 617 |
| CNC1CN(c2nc(N)nc3cc(C(C)(C)C)ccc23)C1 | 490 |
| CCc1ccc2c(N3CC[C@@H](NC)C3)nc(N)nc2c1 | 603 |
| CNC1CN(c2nc(N)nc3cc(C#N)cnc23)C1 | 9550 |
| CCc1ccc2c(N3CCNCC3)nc(N)nc2c1 | 219 |
| CNC1CN(c2nc(N)nc3cc(C(C)C)cnc23)C1 | 832 |
| CC(C)(C)c1ccc2c(N3CCNCC3)nc(N)nc2c1 | 851 |
| CNC1CN(c2nc(N)nc3cc(C4CCCC4)cnc23)C1 | 151 |
| Nc1nc(N2CCNCC2)c2ccc(C3CCCC3)cc2n1 | 331 |
| CNC1CN(c2nc(N)nc3cc(C4CC4)cnc23)C1 | 631 |
| CN[C@@H]1CCN(c2nc(N)nc3cc(C4CC4)ccc23)C1 | 178 |
| CNC1CN(c2nc(N)nc3cc(C4CC4)ccc23)C1 | 692 |
| CN[C@@H]1CCN(c2nc(N)nc3cc(C4CC4)cnc23)C1 | 1000 |
| CNC1CN(c2nc(N)nc3cc(C4CCCC4)ccc23)C1 | 158 |
| CCc1cnc2c(N3CC(NC)C3)nc(N)nc2c1 | 776 |
| Nc1nc(N2CCNCC2)c2ccc(C3CC3)cc2n1 | 155 |
| CN[C@@H]1CCN(c2cc(NCC3CC3)nc(N)n2)C1 [ADRIFORANT] | 186 |
| CCc1cnc2c(N3CC[C@@H](NC)C3)nc(N)nc2c1 | 1510 |
| CN[C@@H]1CCN(c2nc(N)nc3cc(C(C)C)cnc23)C1 | 145 |
| CCc1cnc2c(N3CCN(C)CC3)nc(N)nc2c1 | 214 |

Species: Homo sapiens
Experiment: Selectivity ratio of Ki for human histamine H3 receptor to Ki for human histamine H4 receptor
Conditions: not given

| SMILES | Ratio Ki |
| --- | --- |
| CCc1ccc2c(N3CC(NC)C3)nc(N)nc2c1 | 89 |
| CNC1CN(c2nc(N)nc3cc(C(C)(C)C)ccc23)C1 | 32 |
| CCc1ccc2c(N3CC[C@@H](NC)C3)nc(N)nc2c1 | 56 |
| CNC1CN(c2nc(N)nc3cc(C#N)cnc23)C1 | 186 |
| CCc1ccc2c(N3CCNCC3)nc(N)nc2c1 | 15 |
| CC(C)(C)c1ccc2c(N3CCNCC3)nc(N)nc2c1 | 24 |
| CNC1CN(c2nc(N)nc3cc(C4CCCC4)cnc23)C1 | 23 |
| Nc1nc(N2CCNCC2)c2ccc(C3CCCC3)cc2n1 | 27 |
| CNC1CN(c2nc(N)nc3cc(C4CC4)cnc23)C1 | 120 |
| CN[C@@H]1CCN(c2nc(N)nc3cc(C4CC4)ccc23)C1 | 8 |
| CNC1CN(c2nc(N)nc3cc(C4CC4)ccc23)C1 | 98 |
| CN[C@@H]1CCN(c2nc(N)nc3cc(C4CC4)cnc23)C1 | 98 |
| CNC1CN(c2nc(N)nc3cc(C4CCCC4)ccc23)C1 | 47 |
| CCc1cnc2c(N3CC(NC)C3)nc(N)nc2c1 | 72 |
| Nc1nc(N2CCNCC2)c2ccc(C3CC3)cc2n1 | 13 |
| CN[C@@H]1CCN(c2cc(NCC3CC3)nc(N)n2)C1 [ADRIFORANT] | 22 |
| CCc1cnc2c(N3CC[C@@H](NC)C3)nc(N)nc2c1 | 166 |
| CN[C@@H]1CCN(c2nc(N)nc3cc(C(C)C)cnc23)C1 | 12 |

Each molecule was assayed against T1, Histamine H4 receptor (assay: Displacement of [3H]histamine from human histamine H4 receptor expressed in HEK cells). Conditions: not given.
Assay type: cell-based, HEK293
Procedure, shortened: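 Displacement of [3H]histamine from membranes of HEK cells transiently expressing human H4R, H3R or H1R. pKi given as mean ± SEM of at least three independent measurements; n = 2 where noted.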

| SMILES | Ki [nM] |
| --- | --- |
| CCc1ccc2c(N3CC(NC)C3)nc(N)nc2c1 | 11.2 |
| CNC1CN(c2nc(N)nc3cc(C(C)(C)C)ccc23)C1 | 15.1 |
| CCc1ccc2c(N3CC[C@@H](NC)C3)nc(N)nc2c1 | 17 |
| CN1CCN(c2nc(N)nc3ccccc23)CC1 | 44.7 |
| CNC1CN(c2nc(N)nc3cc(C#N)cnc23)C1 | 53.7 |
| CCc1ccc2c(N3CCNCC3)nc(N)nc2c1 | 14.8 |
| CNC1CN(c2nc(N)nc3cc(C(C)C)cnc23)C1 | 25.1 |
| CC(C)(C)c1ccc2c(N3CCNCC3)nc(N)nc2c1 | 35.5 |
| CNC1CN(c2nc(N)nc3cc(C4CCCC4)cnc23)C1 | 6.46 |
| Nc1nc(N2CCNCC2)c2ccc(C3CCCC3)cc2n1 | 12.3 |
| CNC1CN(c2nc(N)nc3cc(C4CC4)cnc23)C1 | 5.25 |
| CN1CCN(c2nc(N)nc3cccnc23)CC1 | 30.9 |
| CN[C@@H]1CCN(c2nc(N)nc3cc(C4CC4)ccc23)C1 | 21.9 |
| CNC1CN(c2nc(N)nc3cc(C4CC4)ccc23)C1 | 7.08 |
| CN[C@@H]1CCN(c2nc(N)nc3cc(C4CC4)cnc23)C1 | 10.2 |
| Nc1nc(N2CCNCC2)c2ccc(-c3ccco3)cc2n1 | 15.1 |
| CNC1CN(c2nc(N)nc3cc(C4CCCC4)ccc23)C1 | 3.39 |
| CCc1cnc2c(N3CC(NC)C3)nc(N)nc2c1 | 10.7 |
| Nc1nc(N2CCNCC2)c2ccc(C3CC3)cc2n1 | 11.5 |
| CN[C@@H]1CCN(c2cc(NCC3CC3)nc(N)n2)C1 [ADRIFORANT] | 10.2 |
| CCc1cnc2c(N3CC[C@@H](NC)C3)nc(N)nc2c1 | 9.12 |
| CN[C@@H]1CCN(c2nc(N)nc3cc(C(C)C)cnc23)C1 | 12.3 |
| CCc1cnc2c(N3CCN(C)CC3)nc(N)nc2c1 | 9.33 |

Each molecule was assayed against Histamine H2 receptor (Homo sapiens, UniProt P25021) (assay: Displacement of [3H]histamine from human histamine H2 receptor expressed in HEK cells). Conditions: not given.
Sequence of Histamine H2 receptor (P25021 whole entry): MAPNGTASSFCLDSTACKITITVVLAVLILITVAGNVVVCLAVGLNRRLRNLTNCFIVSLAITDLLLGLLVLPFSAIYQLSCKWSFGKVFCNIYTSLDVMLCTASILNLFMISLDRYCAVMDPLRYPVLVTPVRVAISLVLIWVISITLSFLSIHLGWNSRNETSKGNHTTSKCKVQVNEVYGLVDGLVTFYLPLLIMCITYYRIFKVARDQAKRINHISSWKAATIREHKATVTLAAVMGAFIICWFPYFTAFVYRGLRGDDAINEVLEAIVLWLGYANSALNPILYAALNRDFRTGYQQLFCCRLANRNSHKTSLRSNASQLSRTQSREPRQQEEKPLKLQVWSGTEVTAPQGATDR

| SMILES | Ki [nM] |
| --- | --- |
| CNC1CN(c2nc(N)nc3cc(C4CCCC4)cnc23)C1 | 2820 |
| CCc1cnc2c(N3CC(NC)C3)nc(N)nc2c1 | 14100 |
| CCc1cnc2c(N3CC[C@@H](NC)C3)nc(N)nc2c1 | 3160 |

What follows are molecules tested against T1, Histamine H4 receptor (assay: Displacement of [3H]histamine from human histamine H4 receptor expressed in HEK cells by competitive kinetic analysis). Conditions: not given.
Assay type: cell-based, HEK293

| SMILES | Kd [nM] |
| --- | --- |
| CNC1CN(c2nc(N)nc3cc(C4CCCC4)cnc23)C1 | 10.2 |
| CNC1CN(c2nc(N)nc3cc(C4CC4)cnc23)C1 | 13.5 |
| Nc1nc(N2CCNCC2)c2ccc(-c3ccco3)cc2n1 | 40.7 |
| CCc1cnc2c(N3CC(NC)C3)nc(N)nc2c1 | 8.51 |
| CN[C@@H]1CCN(c2cc(NCC3CC3)nc(N)n2)C1 [ADRIFORANT] | 25.1 |
| CCc1cnc2c(N3CC[C@@H](NC)C3)nc(N)nc2c1 | 21.4 |

What follows are molecules tested against T2, Histamine H4 receptor (Mus musculus, UniProt Q91ZY2) (assay: Binding affinity to mouse histamine H4 receptor). Conditions: not given.
T2 sequence (Q91ZY2 whole entry): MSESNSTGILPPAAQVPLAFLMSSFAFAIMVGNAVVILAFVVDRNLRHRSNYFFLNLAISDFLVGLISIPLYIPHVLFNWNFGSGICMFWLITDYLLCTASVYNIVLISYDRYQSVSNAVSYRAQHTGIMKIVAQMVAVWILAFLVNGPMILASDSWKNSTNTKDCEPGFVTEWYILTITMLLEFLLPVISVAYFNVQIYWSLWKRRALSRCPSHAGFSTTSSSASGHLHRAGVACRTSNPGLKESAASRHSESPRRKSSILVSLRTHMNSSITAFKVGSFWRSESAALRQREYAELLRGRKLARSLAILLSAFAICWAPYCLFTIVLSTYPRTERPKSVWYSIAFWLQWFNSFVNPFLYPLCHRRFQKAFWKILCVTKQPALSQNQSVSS

| SMILES | Ki [nM] |
| --- | --- |
| CNC1CN(c2nc(N)nc3cc(C4CCCC4)cnc23)C1 | 19.5 |
| CNC1CN(c2nc(N)nc3cc(C4CC4)cnc23)C1 | 15.1 |
| CCc1cnc2c(N3CC(NC)C3)nc(N)nc2c1 | 50.1 |
| CN[C@@H]1CCN(c2cc(NCC3CC3)nc(N)n2)C1 [ADRIFORANT] | 55 |
| CCc1cnc2c(N3CC[C@@H](NC)C3)nc(N)nc2c1 | 85.1 |

The molecules below were run against Histamine H4 receptor (Rattus norvegicus, UniProt Q91ZY1) (assay: Binding affinity to rat histamine H4 receptor). Conditions: not given.
Sequence of Histamine H4 receptor (Rattus norvegicus, UniProt Q91ZY1) (Q91ZY1 whole entry): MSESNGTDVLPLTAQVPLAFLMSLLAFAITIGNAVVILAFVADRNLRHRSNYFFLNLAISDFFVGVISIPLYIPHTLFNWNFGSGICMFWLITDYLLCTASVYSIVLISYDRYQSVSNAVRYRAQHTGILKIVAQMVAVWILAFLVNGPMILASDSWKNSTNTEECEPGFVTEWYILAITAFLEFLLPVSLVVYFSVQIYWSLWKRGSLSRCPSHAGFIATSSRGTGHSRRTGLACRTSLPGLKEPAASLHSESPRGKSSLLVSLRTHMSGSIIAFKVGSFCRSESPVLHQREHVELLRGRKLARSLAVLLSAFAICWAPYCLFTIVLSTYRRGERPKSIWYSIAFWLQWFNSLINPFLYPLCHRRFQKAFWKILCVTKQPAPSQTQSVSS

| SMILES | Ki [nM] |
| --- | --- |
| CNC1CN(c2nc(N)nc3cc(C4CCCC4)cnc23)C1 | 27.5 |
| CNC1CN(c2nc(N)nc3cc(C4CC4)cnc23)C1 | 29.5 |
| CCc1cnc2c(N3CC(NC)C3)nc(N)nc2c1 | 70.8 |
| CN[C@@H]1CCN(c2cc(NCC3CC3)nc(N)n2)C1 [ADRIFORANT] | 55 |
| CCc1cnc2c(N3CC[C@@H](NC)C3)nc(N)nc2c1 | 138 |
